Results on 7 compounds are retold here after PMC12467390 (ACS infectious diseases, 2025).

The term MIC denotes the least concentration at which growth counts as inhibited.

Values after ≈ are worked out from the molar mass of the structure shown. Read-outs that look alike come from different tables or passages of the source. Bounds are passed on as bounds.

One experiment deals with Tet50 (Unknown prokaryotic organism, UniProt A0A059WYP6). Put plainly: Steady-state TC consumption assay. The class given is biochemical. The note with it: for Apparent decay constant of IC50 versus pre-incubation time: Tet50.
Experiment [1] relates to TetX7. Put plainly: Steady-state TC consumption assay. It is filed as biochemical. The note with it: dark; for Time-dependence of TetX7 inhibition: pre-incubation 0-240 min; for Apparent IC50 Values, TetX7: no pre-incubation, none detected = no inhibition up to 2.5 mM.
Experiment [2] addresses 4-hydroxybenzoate-3-monooxygenase (PHBH) (Pseudomonas fluorescens, UniProt P00438). Briefly: PHBH NADPH consumption assay. It is filed as biochemical. The method in brief: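 PHBH came from a codon-optimized pobA gene expressed in E. coli: grown at 37 °C in LB with kanamycin, induced with 1 mM IPTG at 15 °C for 12–15 h. It was purified by imidazole elution at pH 8.0 and dialyzed overnight. Activity was measured with para-hydroxybenzoic acid as substrate, following NADPH consumption at A340. Time-dependence was assessed by pre-incubating inhibitor with enzyme for varying times before starting the reaction.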

Experiment [3] relates to E. coli DH5αZ1 empty vector (pZE24). Briefly: MIC by broth microdilution, empty vector control. The class given is cell-based. The note with it: for MIC: Escherichia coli; for MIC, Empty, + TC: presence of 8 μg/mL TC. In general terms: Dilution methods test growth across graded concentrations, often in twofold steps.
Experiment [4] deals with E. coli DH5αZ1 expressing TetX7 from pZE24. Briefly: MIC by broth microdilution, TetX7::pZE24. The class given is cell-based. The note with it: for MIC, TetX7, + TC: presence of 8 μg/mL TC.
The test system of experiment [5] is E. coli DH5αZ1 expressing Tet50 from pZE24. Briefly: MIC by broth microdilution, Tet50::pZE24. The note with it: Escherichia coli, read-out: MIC, Tet50, − TC. It is filed as cell-based.
A further experiment addresses TetX6 (Chryseobacterium oncorhynchi, UniProt A0A316WTJ0). It is filed as biochemical. The note with it: dark; no pre-incubation; none detected = no inhibition up to 2.5 mM.
In experiment [6] the test system is TetX7. Put plainly: Reversibility of TetX7 inhibition by exhaustive dialysis. The class given is biochemical. The note with it: 60 min pre-incubation in the dark; dialysis at 4 °C.
Experiment [7] has as its system E. coli DH5αZ1 empty vector (pZE24). The note with it: aTC alone; empty vector control; ref [28],[30],[31]; cited from earlier work.
Experiment [8] concerns E. coli DH5αZ1 expressing TetX7 from pZE24. The note with it: aTC alone, ref [28],[30],[31]; cited from earlier work.
The subject of experiment [9] is E. coli DH5αZ1 expressing Tet50 from pZE24. The note with it: aTC alone, ref [28],[30],[31]; cited from earlier work.
The subject of experiment [10] is E. coli DH5αZ1 expressing TetX7 or Tet50. The note with it: TC at 8 μg/mL; resistant strains; ref [28],[30],[31]; cited from earlier work.
[11] abbreviates: shielded from light, pre-incubation 0-240 min.
[12] abbreviates: dark, compounds 1 and 2 up to 2.5 mM.

Chain of Tet50 (A0A059WYP6 whole entry): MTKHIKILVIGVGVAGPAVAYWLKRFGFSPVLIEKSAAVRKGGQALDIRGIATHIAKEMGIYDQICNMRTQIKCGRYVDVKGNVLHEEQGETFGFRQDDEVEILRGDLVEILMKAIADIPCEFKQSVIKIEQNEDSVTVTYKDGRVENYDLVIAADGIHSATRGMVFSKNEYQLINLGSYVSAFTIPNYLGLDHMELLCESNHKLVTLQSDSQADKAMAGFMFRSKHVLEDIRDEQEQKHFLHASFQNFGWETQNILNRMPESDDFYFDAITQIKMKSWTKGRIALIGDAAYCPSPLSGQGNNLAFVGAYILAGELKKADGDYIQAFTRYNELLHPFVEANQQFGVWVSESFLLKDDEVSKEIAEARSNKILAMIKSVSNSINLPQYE
Chain of 4-hydroxybenzoate-3-monooxygenase (PHBH) (P00438 whole entry): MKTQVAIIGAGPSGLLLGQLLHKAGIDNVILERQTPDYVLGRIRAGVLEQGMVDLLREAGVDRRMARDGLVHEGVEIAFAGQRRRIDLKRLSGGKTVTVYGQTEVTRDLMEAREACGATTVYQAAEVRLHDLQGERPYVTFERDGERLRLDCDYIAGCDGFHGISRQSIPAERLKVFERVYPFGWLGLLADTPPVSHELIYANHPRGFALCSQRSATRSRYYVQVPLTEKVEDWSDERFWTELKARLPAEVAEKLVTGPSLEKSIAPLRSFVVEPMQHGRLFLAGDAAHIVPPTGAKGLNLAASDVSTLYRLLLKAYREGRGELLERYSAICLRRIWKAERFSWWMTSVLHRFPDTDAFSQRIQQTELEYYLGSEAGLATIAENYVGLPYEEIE

`C#CCNCc1ccc2c(C)c3c(c(O)c2c1O)C(=O)[C@]1(O)C(=O)C(C(N)=O)=C(O)[C@@H](N(C)C)[C@@H]1C3.Cl` [Compound 4, (4S,4aS,12aS)-4-(dimethylamino)-3,10,11,12a-tetrahydroxy-6-methyl-1,12-dioxo-9-((prop-2-yn-1-ylamino)methyl)-1,4,4a,5,12,12a-hexahydrotetracene-2-carboxamide hydrochloride]: the “Time-dependence of Tet50 inhibition” value was “slower time-dependent inactivation” on Tet50 (blue light irradiation) and “clear decrease in the apparent IC50 value correlating to longer enzyme–inhibitor pre-incubation times” at Tet50 (setting [11]). For the same compound, the “Time-dependence of TetX7 inhibition” value in the experiment with TetX7 [1] is listed as “did not observe any time-dependence”. Also, the “Time-dependence of PHBH inhibition” value in [2] (dark) is listed as “time-dependence was observed”. Besides, the “Inhibition of PHBH” value in [2] (setting [12]) is listed as “Inhibition was detected”. The minimum inhibitory concentration (MIC) came out at 32 µg/mL in experiment [3] (read-out: MIC, Empty, − TC) and 32 µg/mL in [5]. Besides, the “MIC, Empty, + TC” value in experiment [3] is below 1 µg/mL. In [4], the “MIC, TetX7, + TC” value came out at 2 µg/mL.
Take `CN(C)[C@@H]1C(O)=C(C(N)=O)C(=O)[C@@]2(O)C(O)=C3C(=O)c4c(O)cccc4[C@@](C)(O)[C@H]3C[C@@H]12` [TC, tetracycline, reference compound]: the MIC in experiment [3] (read-out: MIC of TC) came to 1 µg/mL.
Turning to `CC1(NCc2ccccc2)CC1` [Compound 1, N-(1-methyl)cyclopropylbenzylamine], on Tet50 (blue light irradiation), the “Time-dependence of Tet50 inhibition” value is listed as “inhibit Tet50 in a time-dependent manner”. The “Apparent IC50 Values, TetX7” value with TetX7 [1] was “none detected^a”. Also, the “Apparent IC50 Values, TetX6” value on TetX6 is “none detected^a”. Besides, the “Inhibition of PHBH” value is “potent time-dependent and dose-dependent inhibition” in experiment [2] (blue light irradiation); “no inhibition” in experiment [2] (setting [12]).
For `Cc1c2c(c(O)c3c(O)c(CNC4(C)CC4)ccc13)C(=O)[C@]1(O)C(=O)C(C(N)=O)=C(O)[C@@H](N(C)C)[C@@H]1C2.Cl` [Compound 3, (4S,4aS,12aS)-4-(dimethylamino)-3,10,11,12a-tetrahydroxy-6-methyl-9-(((1-methylcyclopropyl)amino)methyl)-1,12-dioxo-1,4,4a,5,12,12a-hexahydrotetracene-2-carboxamide hydrochloride], on Tet50 (blue light irradiation), the “Apparent decay constant of IC50 versus pre-incubation time” value worked out at 0.9 ± 0.3 min⁻¹. The “Time-dependence of Tet50 inhibition” value at Tet50 (setting [11]) is listed as “clear decrease in the apparent IC50 value correlating to longer enzyme–inhibitor pre-incubation times”. Also, the “Time-dependence of TetX7 inhibition” value in the experiment on TetX7 [1] is reported as “did not observe any time-dependence”. In addition, the “Time-dependence of PHBH inhibition” value in [2] (dark) was “time-dependence was observed”. Besides, the “Inhibition of PHBH” value in experiment [2] (setting [12]) was “Inhibition was detected”. Further, in experiment [3] (read-out: MIC, Empty, − TC), the MIC is 32 µg/mL. Moreover, in experiment [3], the “MIC, Empty, + TC” value is below 1 µg/mL. In addition, the “MIC, TetX7, + TC” value in experiment [4] was found to be 8 µg/mL.
For the compound `C#CCN(C)Cc1ccc2c(C)c3c(c(O)c2c1O)C(=O)[C@]1(O)C(=O)C(C(N)=O)=C(O)[C@@H](N(C)C)[C@@H]1C3` [Compound 5, (4S,4aS,12aS)-4-(dimethylamino)-3,10,11,12a-tetrahydroxy-6-methyl-9-((methyl(prop-2-yn-1-yl)amino)methyl)-1,12-dioxo-1,4,4a,5,12,12a-hexahydrotetracene-2-carboxamide], the “Apparent decay constant of IC50 versus pre-incubation time” value at Tet50 (blue light irradiation) worked out at 0.5 ± 0.1 min⁻¹. Besides, the “Time-dependence of Tet50 inhibition” value is “time- and light- dependent irreversible inactivation of Tet50” at Tet50 (blue light irradiation); “clear decrease in the apparent IC50 value correlating to longer enzyme–inhibitor pre-incubation times” on Tet50 (setting [11]). Besides, the “Time-dependence of TetX7 inhibition” value with TetX7 [1] is “did not observe any time-dependence”. The “TetX7 activity after exhaustive dialysis versus before” value with TetX7 [6] is “reversed upon exhaustive dialysis”. The “MIC, Empty, + TC” value in [3] was below 1 µg/mL. The MIC in experiment [4] (Escherichia coli, read-out: MIC, TetX7, − TC) is 64 µg/mL (≈ 126 µM). Moreover, the “MIC, TetX7, + TC” value in experiment [4] was 2 µg/mL.
Take `C#CCN(C)Cc1ccccc1` [Compound 2, N-methyl-N-benzyl-propargylamine]: the “Time-dependence of Tet50 inhibition” value at Tet50 (blue light irradiation) is “inhibit Tet50 in a time-dependent manner”. In the experiment with TetX7 [1], the “Apparent IC50 Values, TetX7” value is “none detected^a”. Besides, the “Apparent IC50 Values, TetX6” value at TetX6 is listed as “none detected^a”. Besides, the “Inhibition of PHBH” value is “potent time-dependent and dose-dependent inhibition” in experiment [2] (blue light irradiation); “no inhibition” in [2] (setting [12]).
As for `Cc1c2c(c(O)c3c(O)cccc13)C(=O)[C@]1(O)C(=O)C(C(N)=O)=C(O)[C@@H](N(C)C)[C@@H]1C2` [aTC, anhydrotetracycline], the “Time-dependence of Tet50 inhibition” value is reported as “time-dependent inhibition” at Tet50 (blue light irradiation) and “not time-dependent” on Tet50 (setting [11]). The “Time-dependence of TetX7 inhibition” value in the experiment on TetX7 [1] is on record as “did not observe any time-dependence”. For the same compound, the “Inhibition of PHBH” value in experiment [2] (setting [12]) is reported as “Inhibition was detected”. For the same compound, the “MIC of aTC” value in experiment [7] was 4 µg/mL; in [8], 8 µg/mL; in [9], 8 µg/mL. Moreover, the “Inhibitor concentration that rescues growth inhibitory activity of TC” value in experiment [10] was at least 2 µg/mL.
